Activity calls are given as the source filed them.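 The calls were made as follows: active = toxic dose over reversal dose above 10, when toxic dose is under 15 µM; inactive = the rest.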

The assay has as its system Jurkat/DNR viability with daunorubicin, trypan blue, 3 d. Nature of the assay: daunorubicin chemosensitization of ABCB1-expressing cells, SAR follow-up, cell-based, Jurkat/DNR, trypan blue viability, one SAR set (AID 2833). Conditions: for CC50: measured here: toxicity without chemotherapeutic (TD50). In a few lines: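 Material: Daunorubicin-resistant Jurkat/DNR human T-cell line; dosing: test compound series spanning 1–100 µM, three logs; schedule: 3-day compound exposure with daunorubicin; signal: trypan blue exclusion, cell counts by light microscopy; measure: compound level giving 50% viability loss (CR50)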

A word on the EC50: it is the concentration giving half of the maximal effect. In general, CC50 refers to the concentration at which the toxic effect on the cells reaches its halfway point. On to `CCOC(=O)c1c(NC(=O)CSc2ncccn2)sc2c1CCN(Cc1ccccc1)C2`, for which the EC50 is 8.81 µM (inactive) and the CC50 turned out to be 5.1 µM.
Regarding `CCCCn1c(O)c(N=Nc2ccccn2)c2ccccc21`, the EC50 was 13.3 µM (inactive) and the CC50 was 13.3 µM.
The corresponding values for `Cc1cc(C)c(C#N)c(SCc2c(F)cccc2[N+](=O)[O-])n1` are 29.4 µM (inactive) and 3.05 µM.
The corresponding values for `CNc1nc2cc([N+](=O)[O-])c([N+](=O)[O-])cc2nc1NC` are 15.2 µM (inactive) and 6.2 µM.
The corresponding values for `O=[N+]([O-])c1ccc(Nc2nc(Cl)nc(NCCO)n2)cc1` are 9.67 µM (inactive) and 12.8 µM.
For the compound `CCN(CC)P(=O)(Nc1cccc(C(F)(F)F)c1)c1ccc(N(C)C)cc1NC(=O)c1ccco1` (stereo not given), the EC50 was 4.72 µM (inactive) and the CC50 came out at 4.54 µM.
The corresponding values for `COc1ccc(/C=N/NC(=O)c2cccnc2)cc1CN1CCN(c2ccc(F)cc2)CC1` are 17.5 µM (inactive) and 24.1 µM.
The corresponding values for `Cc1nc2cc(-c3cccc(F)c3)nn2c(N2CCN(C(=O)c3ccco3)CC2)c1C` are 1.18 µM and greater than 100 µM.
On to `COC(=O)c1ccc(C(C(=O)NC2CCCCC2)N(Cc2ccccc2)C(=O)Cc2cccs2)cc1` (stereo not given), for which the EC50 was 10.3 µM (inactive) and the CC50 was 8.81 µM.
The corresponding values for `COc1ccc(-c2nn(-c3ccccc3)cc2/C=C/C(=O)N2CCN(c3ccccn3)CC2)cc1` are 9.9 µM (inactive) and 15.2 µM.
On to `CCCCN(C)C1=CC2=CC(=C(C#N)C#N)CCC2CC1` (stereo not given), for which the EC50 was 12.5 µM (inactive) and the CC50 worked out at 15.2 µM.
The corresponding values for `O=[N+]([O-])c1ccccc1-c1nc(-c2ccc(Br)o2)no1` are 14.6 µM (inactive) and 14.6 µM.
Taken in the same sequence, the figures for `CCOC(=O)c1cccc(NC(=O)c2cnc3ccccc3n2)c1` were 13.3 µM (inactive) and 15 µM.
The corresponding values for `N#Cc1ccc(-c2ccc(OCC(=O)NCCc3ccccc3)cc2)cc1` are 43.8 µM (inactive) and 21.4 µM.
Take `CC1=NN(c2ccc([N+](=O)[O-])cc2)C(=O)/C1=C/N(C)C`: the EC50 is 34.5 µM (inactive) and the CC50 was found to be 34.5 µM.
